High-throughput results: PubChem BioAssay, several laboratories
This excerpt belongs to a sample that is enriched for hits.
Ecoli tolC = growth inhibitors of E. coli tolC mutant, primary screen, strain BW25113 ΔtolC::kan, 384-well; growth inhibition, % at 10 µM (by protocol); 2.2% of 65,000 active; OD615;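 active = growth inhibition at or above a cutoff equal to the mean over every tested compound plus 3 SD, cut at about 60% in these data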;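 also: growth measured after 20 h incubation at 37 °C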
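Test system – E. coli BW25113 ΔtolC::kan, tolC deletion mutant strain · Detection – OD at 615 nm · Buffer or medium – LB with kanamycin 50 µg/mL · Times – 20 h compound exposure of bacteria at 37 °C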
HePTP inh = inhibitors of human HePTP phosphatase, primary screen, biochemical, absorbance, leukemia target; Tyrosine-protein phosphatase non-receptor type 7 (Homo sapiens), P35236; recombinant HePTP phosphatase activity, OD absorbance; inhibition, % at 20 µM; 0.64% of 110,000 active; AID 521, 2006; in the data active = inhibition above about 50%; inconclusive = no clear call, values can overlap the other calls;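 also: plate controls were vehicle for no effect and reference inhibitor for full effect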
E coli WT exp = growth inhibitors of wild-type E. coli, primary screen, strain BW25113, expanded library, OD600; 0.15% of 98,000 active; growth inhibition, % at 100 µM; OD600 absorbance; AID 710, 2007;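 active = growth inhibition above about 50% at one test dose, limit read from the data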;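 also: growth measured after 20 h incubation at 37 °C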
MKP-1 inh = MKP-1 phosphatase inhibitors, primary screen, biochemical, in vitro; Dual specificity protein phosphatase 1 (Homo sapiens), P28562; recombinant MKP-1, OMFP hydrolysis fluorescence; inhibition, %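 (compounds tested at a single concentration somewhere between 10 and 100 µM)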; 0.15% of 65,000 active; AID 374, 2006;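 active = inhibition above about 50%, limit read from the data; inconclusive = inhibition over screen mean plus 3 SD, below that limit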;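 also: 0% = DMSO max control wells and 100% = wells with enzyme stopped by NaOH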
MMP13 inh = human MMP13 inhibitors, primary screen, biochemical, FRET peptide cleavage; MMP-13 fTHP FRET cleavage, Mca fluorescence; inhibition, % at 4 µM; 0.07% of 65,000 active; AID 570, 2006;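 active = inhibition above the mean of compound-free control plate wells plus 3 SD, cut at about 14% in these data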;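 also: 0% = DMSO wells and 100% = wells with reference MMP-13 inhibitor after basal subtraction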
Cdc25B block = inhibitors of Cdc25B phosphatase catalytic domain, primary screen, biochemical, OMFP fluorescence; 0.1% of 65,000 active; recombinant Cdc25B, OMFP fluorescence Ex485/Em525; inhibition, %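 (compounds tested at 10 µM final in the well)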; M-phase inducer phosphatase 2 (Homo sapiens), P30305; in the data active = inhibition above about 50%
Target sequence (P30305 whole entry, looked up, the tested form may be a part): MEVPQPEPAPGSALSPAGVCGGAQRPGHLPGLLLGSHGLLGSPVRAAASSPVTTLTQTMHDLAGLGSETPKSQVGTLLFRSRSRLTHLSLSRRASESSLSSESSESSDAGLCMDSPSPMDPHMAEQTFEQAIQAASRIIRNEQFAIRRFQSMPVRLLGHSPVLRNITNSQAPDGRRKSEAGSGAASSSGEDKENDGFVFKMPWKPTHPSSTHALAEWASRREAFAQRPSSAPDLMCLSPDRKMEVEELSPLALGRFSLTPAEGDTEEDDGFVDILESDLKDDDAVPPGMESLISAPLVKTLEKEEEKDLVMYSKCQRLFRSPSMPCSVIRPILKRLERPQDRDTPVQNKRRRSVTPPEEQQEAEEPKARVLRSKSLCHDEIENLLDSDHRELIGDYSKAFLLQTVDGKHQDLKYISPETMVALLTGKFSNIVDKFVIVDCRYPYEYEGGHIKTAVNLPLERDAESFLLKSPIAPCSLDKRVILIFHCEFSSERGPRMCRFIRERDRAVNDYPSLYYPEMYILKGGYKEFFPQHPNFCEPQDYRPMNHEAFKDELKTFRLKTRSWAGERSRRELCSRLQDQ
Redox H2O2 0p5DTT = redox cycling H2O2 generation, 0.5 mM DTT, dose response, artefact control, biochemical, Cdc25B catalytic domain | cell-free redox cycling H2O2 generation | shares compounds with Cdc25B block | AID 682, 2007 | 50% of 30 active | EC50, µM; in the data active = EC50 below about 30 µM
Redox H2O2 1DTT = redox cycling H2O2 generation, 1 mM DTT, dose response, artefact control, biochemical, 1.0 mM DTT, Cdc25B catalytic domain; 30 tested, under 10 active; shares compounds with Cdc25B block; cell-free redox cycling H2O2 generation; EC50, µM; in the data active = EC50 below about 50 µM
Redox H2O2 = redox cycling hydrogen peroxide production, dose response, artefact control, biochemical, probe assessment; shares compounds with MKP-1 inh; Redox cycling H2O2 generation, DTT, phenol red/HRP; EC50, µM; 60 tested, under 10 active; call rule not given here
Active calls of the source: *; ? = inconclusive; nt = no result given.

SMILES	Ecoli tolC	HePTP inh	E coli WT exp	MKP-1 inh	MMP13 inh	Cdc25B block	Redox H2O2	others
CCn1nc(-c2cccs2)nc2c(=O)n(C)c(=O)nc1-2	97*	?	26	104*	8	101*	14*	Redox H2O2 0p5DTT=0.65*;Redox H2O2 1DTT=1*
N=c1c2c(n(Cc3ccc(Cl)cc3Cl)c3c1CCC3)CCCC2	100*	-4	21	-7	2	-27	nt
O=C1C=Cc2ccccc2C1=O	-4	nt	nt	94*	nt	99*	>50	Redox H2O2 0p5DTT=26*;Redox H2O2 1DTT=>50
Cc1nc2cc(-c3cccc(F)c3)nn2c(C)c1CCC(=O)N1CCC2(CC1)OCCO2	10	1	-2	60*	-4	-6	>50
FC(F)(F)c1ccc2c(c1)nnn2C1CCN(Cc2nnnn2Cc2ccccc2)CC1	63*	5	-26	13	0	-19	nt
COC(=O)C1C2C(=O)N(c3ccc([N+](=O)[O-])cc3)C(=O)C12c1ccc(Cl)cc1 (stereo unspecified)	nt	-1	nt	nt	nt	nt	nt
CCCCn1c(=O)c(C(=O)Nc2cnccn2)c(O)c2ccccc21	99*	9	-5	-1	-8	5	nt
Cc1cccc(-n2c(/C=C/c3ccc4c(c3)OCO4)nc3ccccc3c2=O)c1	nt	7	nt	nt	nt	nt	nt
Cc1[nH]c2ccc(S(=O)(=O)O)cc2c1CCN	nt	-2	nt	nt	nt	nt	nt
COCCCn1c(N)c(C(=O)NCCC(C)C)c2nc3ccccc3nc21	18	0	4	55*	-79	5	>50
CCCCOCCCn1c(N)c(C(=O)OCCOC)c2nc3ccccc3nc21	8	8	2	-14	-368	30	nt
COc1ccc(-n2c(/C=C/c3c[nH]c4ccccc34)nc3ccccc3c2=O)cc1	nt	-2	nt	nt	nt	nt	nt
Cc1nc2ccccc2c(=O)n1-c1ccc(O)cc1	nt	-9	nt	nt	nt	nt	nt
